Results on 13 molecules are retold here after PubChem BioAssay.

Test [1] can be described thus: RPL19A-GFP modulators, yeast TOR pathway, confirmation, cell-based, S. cerevisiae, flow cytometry, cherry picks, mother/daughter gates (AID 2270;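 active means GFP response below 50% of the DMSO control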). Particulars: S. cerevisiae RPL19A-GFP strain, 3 h, at 10 µM, stronger effect = lower value, 100 = same GFP as DMSO wells. (A flow cytometer gives signals particle by particle.)
Test [2] in a line: LAP4-GFP expression modulators in yeast, confirmation, cell-based, cherry picks, flow cytometry, mother/daughter gates (AID 2271;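 active means GFP response above 150% of the DMSO control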;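 further: ratio of sample to DMSO plate mean so 100% equals DMSO level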). Particulars: S. cerevisiae LAP4-GFP strain, 3 h, at 10 µM, stronger effect = higher value, 100 means same as DMSO control. In a few lines:
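System: Alexa 633-stained baker's yeast GFP-fusion strain / Medium: synthetic complete (SC) yeast growth medium / Doses: compound at 10 µM, single point / Times: 3 h treatment at 30 °C with rotation / Detection: HT flow cytometry, GFP fluorescence channel / Benchmarks: DMSO-only negative wells, rapamycin 400 ng/mL positive wells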

Test [3] is described as follows: modulators of MEP2-GFP levels in yeast, confirmation, S. cerevisiae, flow cytometry GFP, cherry picks (AID 2272;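 active means GFP response above 150% of the DMSO control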;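 further: ratio of well signal to plate DMSO mean so 100% equals DMSO level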). The following applies: S. cerevisiae MEP2-GFP strain, 3 h, at 10 µM, stronger effect = higher value.
The nature of test [4]: AGP1-GFP expression modulators, hit retest, confirmation, cell-based, flow cytometry, S. cerevisiae, cherry picks (AID 2273).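 Further: median GFP channel fluorescence over the whole cell population gate.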 The following applies: S. cerevisiae AGP1-GFP strain, 3 h, at 10 µM.
Test [5] in a line: modulators of CIT2-GFP expression in yeast, confirmation, S. cerevisiae, GFP fusion, cherry picks, mother/daughter gates (AID 2274). Particulars: S. cerevisiae CIT2-GFP strain, flow cytometry, 3 h, at 10 µM, stronger effect = higher value.
Where [6] appears, read: measured here: daughter cell gate.
Where [7] appears, read: measured here: mother cell gate.
[8] abbreviates: measured here: daughter cell gate response.
Where [9] appears, read: measured here: mother cell gate response.

Each structure is given as a SMILES string. The source made the active and inactive calls.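 How the source made its calls, unless noted: active means GFP response above 150% of the DMSO level; inconclusive means fewer than 70 events counted for a yeast strain; inactive means the rest.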

Take `COc1ccccc1OC(C)C(=O)Nc1ccccc1C(=O)NCC1CCCO1` (stereo not drawn): the GFP response vs DMSO was 97% (inactive) in test [1], 95.2% in test [1] (setting [6]), 97.2% in test [1] (setting [7]) and 99.5% (inactive) in test [3]. Also, the figures for the GFP response relative to DMSO in test [2], in test [2] (setting [8]) and in test [2] (setting [9]) were 97.7% (inactive), 97.9% and 97.5%, respectively. In addition, the GFP response, % of DMSO in test [4] was 103% (inactive); in test [5], 97.8% (inactive); in test [5] (setting [6]), 98.3%; in test [5] (setting [7]), 96.8%.

Take `Fc1ccccc1-c1nc(NCCCN2CCOCC2)c2ccccc2n1`: the GFP response vs DMSO was 94.4% (inactive) in test [1], 93.6% in test [1] (setting [6]), 95.6% in test [1] (setting [7]) and 96.2% (inactive) in test [3]. The GFP response relative to DMSO is 101% (inactive) in test [2], 99.2% in test [2] (setting [8]) and 98.3% in test [2] (setting [9]). For the same molecule, the GFP response, % of DMSO was 98.5% (inactive) in test [4], 96.9% (inactive) in test [5], 97.2% in test [5] (setting [6]) and 97.3% in test [5] (setting [7]).

Turning to `O=C(NCCCSc1ccccc1)c1cc(Br)ccc1O`, the GFP response vs DMSO in test [1] is 97.8% (inactive); in test [1] (setting [6]), 97.1%; in test [1] (setting [7]), 99.2%; in test [3], 100% (inactive). Moreover, the GFP response relative to DMSO in test [2] is 106% (inactive); in test [2] (setting [8]), 104%; in test [2] (setting [9]) it was 108%. The GFP response, % of DMSO is 93.3% (inactive) in test [4], 98.3% (inactive) in test [5], 99.1% in test [5] (setting [6]) and 99.7% in test [5] (setting [7]).

For the molecule `Cc1ccc(S(=O)(=O)c2ncccc2N)cc1`, the GFP response vs DMSO in test [1] was 99.4% (inactive); in test [1] (setting [6]), 99.4%; in test [1] (setting [7]) it was 99%; in test [3], 100% (inactive). Also, the GFP response relative to DMSO is 101% (inactive) in test [2], 101% in test [2] (setting [8]) and 98.3% in test [2] (setting [9]). The GFP response, % of DMSO in test [4] was 102% (inactive); in test [5], 101% (inactive); in test [5] (setting [6]) it was 101%; in test [5] (setting [7]), 99.7%.

With `CCCN(c1ccccc1F)S(=O)(=O)c1cc(-c2cc(C)no2)ccc1OC`, the GFP response vs DMSO in test [1] was 95.6% (inactive); in test [1] (setting [6]), 95.6%; in test [1] (setting [7]), 96.1%; in test [3], 102% (inactive). Further, the GFP response relative to DMSO was 97.9% (inactive) in test [2], 96% in test [2] (setting [8]) and 98.3% in test [2] (setting [9]). The GFP response, % of DMSO in test [4] is 95.6% (inactive); in test [5] it was 95.5% (inactive); in test [5] (setting [6]) it was 95.4%; in test [5] (setting [7]), 95%.

For the molecule `COc1ccc(-n2c(N)c(C(=O)Nc3c(C)n(C)n(-c4ccccc4)c3=O)c3nc4ccccc4nc32)cc1`, the GFP response vs DMSO in test [1] is 97.4% (inactive); in test [1] (setting [6]), 94.4%; in test [1] (setting [7]) it was 98.1%; in test [3], 103% (inactive). Besides, the GFP response relative to DMSO in test [2] was 99.5% (inactive); in test [2] (setting [8]), 99.1%; in test [2] (setting [9]), 99.4%. The GFP response, % of DMSO is 102% (inactive) in test [4], 94.4% (inactive) in test [5], 93.8% in test [5] (setting [6]) and 94.4% in test [5] (setting [7]).

With `O=C(C1CCN(Cc2nc(Cc3cccc(F)c3)no2)CC1)N1CCOCC1`, the GFP response vs DMSO in test [1] was 99.5% (inactive); in test [1] (setting [6]), 99%; in test [1] (setting [7]) it was 99.8%; in test [3], 100% (inactive). The GFP response relative to DMSO in test [2] was 96.2% (inactive); in test [2] (setting [8]), 100%; in test [2] (setting [9]) it was 97.2%. The GFP response, % of DMSO in test [4] was 103% (inactive); in test [5], 100% (inactive); in test [5] (setting [6]), 99.7%; in test [5] (setting [7]), 102%.

As to `COc1ccc(/C=N\NC(=O)c2cc(OCC(F)(F)F)ccc2OCC(F)(F)F)cc1`, the GFP response vs DMSO is 93.7% (inactive) in test [1], 97.9% in test [1] (setting [6]), 94% in test [1] (setting [7]) and 102% (inactive) in test [3]. In addition, the GFP response relative to DMSO is 96.7% (inactive) in test [2], 97.6% in test [2] (setting [8]) and 98.3% in test [2] (setting [9]). Moreover, the GFP response, % of DMSO in test [4] was 94.8% (inactive); in test [5], 98.3% (inactive); in test [5] (setting [6]), 99.1%; in test [5] (setting [7]), 95%.

Consider `Cc1ccn2c(NC(=O)c3ccco3)c(-c3ccccc3)nc2c1`, for which the GFP response vs DMSO was 98.6% (inactive) in test [1], 100% in test [1] (setting [6]), 96.6% in test [1] (setting [7]) and 107% (inactive) in test [3]. The GFP response relative to DMSO in test [2] was 96.7% (inactive); in test [2] (setting [8]), 96%; in test [2] (setting [9]), 96.1%. Also, the GFP response, % of DMSO in test [4] was 94.8% (inactive); in test [5] it was 103% (inactive); in test [5] (setting [6]), 103%; in test [5] (setting [7]), 101%.

As for `Cc1cccc(N2C(=O)CC(Sc3nc(C)c4c(n3)CCCC4)C2=O)c1` (stereo not drawn), the GFP response vs DMSO is 96.8% (inactive) in test [1], 95.4% in test [1] (setting [6]), 97.2% in test [1] (setting [7]) and 102% (inactive) in test [3]. Besides, the GFP response relative to DMSO in test [2] is 94.1% (inactive); in test [2] (setting [8]) it was 94.4%; in test [2] (setting [9]) it was 95.1%. Moreover, the GFP response, % of DMSO in test [4] was 95% (inactive); in test [5], 99.7% (inactive); in test [5] (setting [6]), 99.1%; in test [5] (setting [7]) it was 99.7%.

Turning to `O=C(NC(=S)NNC(=O)c1cnccn1)c1ccc(Cl)cc1`, the GFP response vs DMSO in test [1] was 103% (inactive); in test [1] (setting [6]) it was 95%; in test [1] (setting [7]), 98.2%; in test [3] it was 114% (inactive). The GFP response relative to DMSO in test [2] was 279% (active); in test [2] (setting [8]), 241%; in test [2] (setting [9]) it was 260%. Moreover, the GFP response, % of DMSO was 95.7% (inactive) in test [4], 106% (inactive) in test [5], 105% in test [5] (setting [6]) and 98.2% in test [5] (setting [7]).

`Cc1cc(NCCCN2CCOCC2)n2nc(C)c(-c3ccc(F)cc3)c2n1`: the GFP response vs DMSO was 95.3% (inactive) in test [1], 95.9% in test [1] (setting [6]), 95.6% in test [1] (setting [7]) and 103% (inactive) in test [3]. Besides, the GFP response relative to DMSO is 104% (inactive) in test [2], 97.5% in test [2] (setting [8]) and 105% in test [2] (setting [9]). For the same molecule, the GFP response, % of DMSO in test [4] is 101% (inactive); in test [5], 97.2% (inactive); in test [5] (setting [6]) it was 95.8%; in test [5] (setting [7]), 99.3%.

As for `O=C(/C=C/c1ccccc1[N+](=O)[O-])c1ccccc1Br`, the GFP response vs DMSO in test [1] is 92.9% (inactive); in test [1] (setting [6]) it was 94.8%; in test [1] (setting [7]) it was 89.1%; in test [3], 101% (inactive). The GFP response relative to DMSO in test [2] was 161% (active); in test [2] (setting [8]), 139%; in test [2] (setting [9]) it was 180%. Also, the GFP response, % of DMSO is 104% (inactive) in test [4], 90.9% (inactive) in test [5], 95.2% in test [5] (setting [6]) and 82.8% in test [5] (setting [7]).
